Data from ChEMBL document CHEMBL6083196, “Synthesis and cytotoxic activity of madecassic acid-silybin conjugate compounds in liver cancer cells” (2024).

How the values were obtained:
[1] = test system: HepG2; experiment: Cytotoxicity against human HepG2 cells incubated for 96 hrs by MTT assay; type: functional
Summary of the method: (§1)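 Cells grown in DMEM with 10% FBS and 1% antibiotic at 37 °C, 5% CO2. Trypsinised, seeded at 3 × 10^4 cells per mL, treated over an eight-point titration for 96 h. MTT (0.5 mg mL−1) added for 4 h at 37 °C, formazan dissolved in DMSO, absorbance read at 570 nm. GI50 is the concentration halving the MTT signal versus untreated control. Ellipticine served as reference; n ≥ 3 repeats.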

[2] = test system: Hep 3B2; experiment: Cytotoxicity against human Hep3B cells incubated for 96 hrs by MTT assay; type: functional; summary of the method: as §1
[3] = test system: Huh-7; experiment: Cytotoxicity against human Huh-7 cells incubated for 96 hrs by MTT assay; type: functional; summary of the method: as §1
[4] = Cytotoxicity against human Huh-7R cells incubated for 96 hrs by MTT assay; type: functional; summary of the method: as §1
[5] = test system: HepG2; experiment: Induction of apoptosis in human HepG2 cells assessed as viable cells at GI50 incubated for 24 hrs by Annexin V-FITC/PI staining based flow cytometry (reference value: 88.62 %); type: functional
[6] = test system: HepG2; experiment: Induction of apoptosis in human HepG2 cells assessed as early apoptotic cells at GI50 incubated for 24 hrs by Annexin V-FITC/PI staining based flow cytometry (reference value: 2.98 %); type: functional
[7] = test system: HepG2; experiment: Induction of apoptosis in human HepG2 cells assessed as late apoptotic cells at GI50 incubated for 24 hrs by Annexin V-FITC/PI staining based flow cytometry (reference value: 3.06 %); type: functional
[8] = test system: HepG2; experiment: Induction of apoptosis in human HepG2 cells assessed as necrotic cells at GI50 incubated for 24 hrs by Annexin V-FITC/PI staining based flow cytometry (reference value: 5.34 %); type: functional
[9] = test system: HepG2; experiment: Induction of apoptosis in human HepG2 cells assessed as viable cells at 3 times GI50 incubated for 24 hrs by Annexin V-FITC/PI staining based flow cytometry (reference value: 88.62 %); type: functional
[10] = test system: HepG2; experiment: Induction of apoptosis in human HepG2 cells assessed as early apoptotic cells at 3 times GI50 incubated for 24 hrs by Annexin V-FITC/PI staining based flow cytometry (reference value: 2.98 %); type: functional
[11] = test system: HepG2; experiment: Induction of apoptosis in human HepG2 cells assessed as late apoptotic cells at 3 times GI50 incubated for 24 hrs by Annexin V-FITC/PI staining based flow cytometry (reference value: 3.06 %); type: functional
[12] = test system: HepG2; experiment: Induction of apoptosis in human HepG2 cells assessed as necrotic cells at 3 times GI50 incubated for 24 hrs by Annexin V-FITC/PI staining based flow cytometry (reference value: 5.34 %); type: functional
[13] = test system: HepG2; experiment: Induction of apoptosis in human HepG2 cells assessed as fold change in caspase-3 level at 0.3 times GI50 incubated for 1 hr by colorimetric assay relative to control; type: functional
Summary of the method: (§2)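 Lysates taken from HepG2 cells 1, 6 or 24 h after treatment at 0.3×, 1× or 3× GI50. Lysis on ice for 10 min, then 10 000 × g spin; protein measured by Bradford. 80 μg protein incubated with DTT and DEVD-pNA substrate for 1 h at 37 °C, in triplicate; absorbance read at 405 nm. Result expressed as fold change versus untreated cells. Camptothecin 0.5 μM as control; mean and SE reported.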

[14] = test system: HepG2; experiment: Induction of apoptosis in human HepG2 cells assessed as fold change in caspase-3 level at 0.3 times GI50 incubated for 6 hrs by colorimetric assay relative to control; type: functional; summary of the method: as §2
[15] = test system: HepG2; experiment: Induction of apoptosis in human HepG2 cells assessed as fold change in caspase-3 level at 0.3 times GI50 incubated for 24 hrs by colorimetric assay relative to control; type: functional; summary of the method: as §2
[16] = test system: HepG2; experiment: Induction of apoptosis in human HepG2 cells assessed as fold change in caspase-3 level at GI50 incubated for 1 hr by colorimetric assay relative to control; type: functional; summary of the method: as §2
[17] = test system: HepG2; experiment: Induction of apoptosis in human HepG2 cells assessed as fold change in caspase-3 level at GI50 incubated for 6 hrs by colorimetric assay relative to control; type: functional; summary of the method: as §2
[18] = test system: HepG2; experiment: Induction of apoptosis in human HepG2 cells assessed as fold change in caspase-3 level at GI50 incubated for 24 hrs by colorimetric assay relative to control; type: functional; summary of the method: as §2
[19] = test system: HepG2; experiment: Induction of apoptosis in human HepG2 cells assessed as fold change in caspase-3 level at 3 times GI50 incubated for 1 hr by colorimetric assay relative to control; type: functional; summary of the method: as §2
[20] = test system: HepG2; experiment: Induction of apoptosis in human HepG2 cells assessed as fold change in caspase-3 level at 3 times GI50 incubated for 6 hrs by colorimetric assay relative to control; type: functional; summary of the method: as §2
[21] = test system: HepG2; experiment: Induction of apoptosis in human HepG2 cells assessed as fold change in caspase-3 level at 3 times GI50 incubated for 24 hrs by colorimetric assay relative to control; type: functional; summary of the method: as §2
[22] = test system: HepG2; experiment: Induction of cell cycle arrest in human HepG2 cells assessed as accumulation at G0/G1 phase at IC50 incubated for 24 hrs by PI staining based flow cytometry (reference value: 24.63 %); type: functional
[23] = test system: HepG2; experiment: Induction of cell cycle arrest in human HepG2 cells assessed as accumulation at S phase at IC50 incubated for 24 hrs by PI staining based flow cytometry (reference value: 46.83 %); type: functional
[24] = test system: HepG2; experiment: Induction of cell cycle arrest in human HepG2 cells assessed as accumulation at G2/M phase at IC50 incubated for 24 hrs by PI staining based flow cytometry (reference value: 27.69 %); type: functional
[25] = test system: HepG2; experiment: Induction of cell cycle arrest in human HepG2 cells assessed as accumulation at G0/G1 phase at 3 times IC50 incubated for 24 hrs by PI staining based flow cytometry (reference value: 24.63 %); type: functional
[26] = test system: HepG2; experiment: Induction of cell cycle arrest in human HepG2 cells assessed as accumulation at S phase at 3 times IC50 incubated for 24 hrs by PI staining based flow cytometry (reference value: 46.83 %); type: functional
[27] = test system: HepG2; experiment: Induction of cell cycle arrest in human HepG2 cells assessed as accumulation at G2/M phase at 3 times IC50 incubated for 24 hrs by PI staining based flow cytometry (reference value: 27.69 %); type: functional
[28] = test system: HepG2; experiment: Induction of apoptosis in human HepG2 cells assessed as necrotic cells incubated for 24 hrs by Annexin V-FITC/PI staining based flow cytometry (reference value: 5.34 %); type: functional
[29] = test system: HepG2; experiment: Induction of apoptosis in human HepG2 cells assessed as late apoptotic cells incubated for 24 hrs by Annexin V-FITC/PI staining based flow cytometry (reference value: 3.06 %); type: functional
[30] = test system: HepG2; experiment: Induction of apoptosis in human HepG2 cells assessed as early apoptotic cells incubated for 24 hrs by Annexin V-FITC/PI staining based flow cytometry (reference value: 2.98 %); type: functional
[31] = test system: HepG2; experiment: Induction of apoptosis in human HepG2 cells assessed as viable cells incubated for 24 hrs by Annexin V-FITC/PI staining based flow cytometry (reference value: 88.62 %); type: functional
[32] = test system: HepG2; experiment: Induction of apoptosis in human HepG2 cells assessed as fold change in caspase-3 level at 0.5 uM incubated for 1 hr by colorimetric assay relative to control
[33] = test system: HepG2; experiment: Induction of apoptosis in human HepG2 cells assessed as fold change in caspase-3 level at 0.5 uM incubated for 6 hrs by colorimetric assay relative to control
[34] = test system: HepG2; experiment: Induction of apoptosis in human HepG2 cells assessed as fold change in caspase-3 level at 0.5 uM incubated for 24 hrs by colorimetric assay relative to control

COc1cc([C@H]2Oc3cc([C@H]4Oc5cc(O)cc(O)c5C(=O)[C@@H]4OC(=O)CNC(=O)[C@]45CC[C@@H](C)[C@H](C)[C@H]4C4=CC[C@@H]6[C@@]7(C)C[C@@H](OC(C)=O)[C@H](OC(C)=O)[C@@](C)(COC(C)=O)[C@@H]7[C@H](O)C[C@@]6(C)[C@]4(C)CC5)ccc3O[C@@H]2CO)ccc1O
GI50 [1]: 32.5 µM | GI50 [2]: 9.61 µM | GI50 [3]: 13.8 µM | GI50 [4]: 14.2 µM | Activity [5]: 71.11% | Activity [6]: 10.65% | Activity [7]: 4.92% | Activity [8]: 13.32% | Activity [9]: 84% | Activity [10]: 1.28% | Activity [11]: 0.91% | Activity [12]: 13.81% | fold change (FC) [13]: 0.59 | fold change (FC) [14]: 0.76 | fold change (FC) [15]: 1.62 | fold change (FC) [16]: 0.76 | fold change (FC) [17]: 1.09 | fold change (FC) [18]: 1.86 | fold change (FC) [19]: 1.69 | fold change (FC) [20]: 1.27 | fold change (FC) [21]: 1.37 | Activity [22]: 26.72% | Activity [23]: 61.09% | Activity [24]: 9.78% | Activity [25]: 27.07% | Activity [26]: 60.41% | Activity [27]: 11.8%

CC[C@@]1(O)C(=O)OCc2c1cc1n(c2=O)Cc2cc3ccccc3nc2-1 [CAMPTOTHECIN]
Activity [28]: 3.85% | Activity [29]: 2.3% | Activity [30]: 14.78% | Activity [31]: 79.08% | fold change (FC) [32]: 1.94 | fold change (FC) [33]: 2.21 | fold change (FC) [34]: 2.19

C[C@H]1[C@H](C)CC[C@]2(C(=O)O)CC[C@]3(C)C(=CC[C@@H]4[C@@]5(C)C[C@@H](O)[C@H](O)[C@@](C)(CO)[C@@H]5[C@H](O)C[C@]43C)[C@H]12 [MADECASSIC ACID]
GI50 [1]: 161 µM | GI50 [2]: 178 µM | GI50 [3]: 198 µM | GI50 [4]: 215 µM | Activity [5]: 80.48% | Activity [6]: 9% | Activity [7]: 4.29% | Activity [8]: 6.23% | Activity [9]: 72.03% | Activity [10]: 13.37% | Activity [11]: 6.16% | Activity [12]: 8.44% | fold change (FC) [13]: 0.74 | fold change (FC) [14]: 0.81 | fold change (FC) [15]: 0.99 | fold change (FC) [16]: 0.94 | fold change (FC) [17]: 1.16 | fold change (FC) [18]: 0.68 | fold change (FC) [19]: 0.97 | fold change (FC) [20]: 1.71 | fold change (FC) [21]: 0.54 | Activity [22]: 19.29% | Activity [23]: 58.52% | Activity [24]: 21.51% | Activity [25]: 54.22% | Activity [26]: 24.25% | Activity [27]: 20.71%
